Values after ≈ are worked out from the molar mass of the structure shown. Values joined by “and” are separate entries in the source; they are usually repeats but may differ in a detail not shown here. Equal values may be shown once.

Assay [1] relates to YAP. Briefly: RT-PCR mRNA expression of YAP in HuCCT-1. It is filed as cell-based, human. To be noted: HuCCT-1, 72 hours.
Assay [2] concerns OUMS-36T-1 (normal human cell line). As to the kind of experiment: Antiproliferative MTT assay, OUMS-36T-1. To be noted: OUMS-36T-1, MTT, 72 hours, mean±SD. It is filed as cell-based. In short, it runs like this:
(§1)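 Cells (8,000/well; HuCCT-1 in RPMI-1640, OUMS-36T-1 in DMEM, both with 10% FBS) were preincubated 24 h at 37°C, 5% CO2, then exposed to test compound for 72 h. Natural product range was 1.95–250 µg/ml. MTT (5 mg/ml stock) was added for 3.5 h, formazan dissolved in DMSO, and A590 read. IC25/IC50 came from dose-response analysis. SI = HuCCT-1 vs OUMS-36T-1 IC50 ratio. Three experiments, triplicate.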
In general terms: Tetrazolium dyes change colour on reduction, which living cells bring about.

For a further assay, the system named is HuCCT-1 (CCA cell line). As to the kind of experiment: Antiproliferative MTT assay, HuCCT-1. It is filed as cell-based, human. The settings on record: for IC25 (concentration that inhibits cell growth by 25%) / IC50 (concentration that inhibits cell growth by 50%): HuCCT-1, MTT, 72 hours, mean±SD; for Selectivity index (SI): ratio of the IC50 in HuCCT-1 and OUMS-36T-1 cells. In short, it runs like this:
as §1

The subject of a further assay is mTOR. Briefly: Western blot protein expression of mTOR in HuCCT-1. The assay is classed as cell-based, human. The settings on record: HuCCT-1, 72 hours, at IC25. In short, it runs like this:
(§2)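 After 72 h exposure to test compound, HuCCT-1 cells were lysed in RIPA buffer with protease inhibitor, and protein was quantified by BCA. Lysates were resolved by SDS-PAGE and transferred to nitrocellulose. Membranes were probed overnight with primary antibodies (target and β-actin), then an AP-conjugated anti-rabbit secondary. Bands were quantified by densitometry. Three experiments, each in triplicate.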
On the technique in general: Immunoblotting shows a protein as a band on a membrane.

The subject of the next assay is Notch1 receptor. As to the kind of experiment: RT-PCR mRNA expression of Notch1 receptor in HuCCT-1. The assay is classed as cell-based, human. The settings on record: HuCCT-1, 72 hours.
Assay [3] concerns YAP. Briefly: Western blot protein expression of YAP in HuCCT-1. The assay is classed as cell-based, human. The settings on record: HuCCT-1, 72 hours, at IC25. A digest of the protocol:
as §2

The test system of assay [4] is PI3K. Briefly: Western blot protein expression of PI3K in HuCCT-1. The assay is classed as cell-based, human. The settings on record: HuCCT-1, 72 hours, at IC50. In short, it runs like this:
as §2

The subject of assay [5] is JAG1 ligand. As to the kind of experiment: RT-PCR mRNA expression of JAG1 ligand in HuCCT-1. It is filed as cell-based, human. The settings on record: HuCCT-1, 72 hours, at IC25.
The test system of assay [6] is JAG1 ligand. Briefly: Western blot protein expression of JAG1 ligand in HuCCT-1. It is filed as cell-based, human. To be noted: HuCCT-1, 72 hours, at IC25. A digest of the protocol:
as §2

The subject of assay [7] is PI3K. Briefly: RT-PCR mRNA expression of PI3K in HuCCT-1. It is filed as cell-based, human. The settings on record: HuCCT-1, 72 hours.

On to `C=C1CCC[C@]2(C)CC[C@@H](C(C)(C)O)C[C@@H]12` [β-eudesmol], for which the “YAP gene expression, fold-change” value stood at 1.978 fold in the assay on YAP [1] (at high concentration (IC50)) and 0.280 fold with YAP [1] (at low concentration (IC25)). Moreover, the “IC25 (concentration that inhibits cell growth by 25%)” value in assay [2] is 18.12 ± 7.43 µg/mL (≈ 81.5 µM); in the assay with HuCCT-1 (CCA cell line), 6.37 ± 2.53 µg/mL (≈ 28.6 µM). Further, the “Selectivity index (SI)” value with HuCCT-1 (CCA cell line) came to 1.68.

Consider `O=c1ncccn1[C@@H]1O[C@H](CO)[C@@H](O)[C@H]1O` [Zebularine], for which the “YAP gene expression, fold-change” value in the assay on YAP [1] (concentration not given) amounted to 0.647 fold. In addition, the “Selectivity index (SI)” value with HuCCT-1 (CCA cell line) is listed as 4.41.

On to `C[C@H](NC(=O)Cc1cc(F)cc(F)c1)C(=O)N[C@H](C(=O)OC(C)(C)C)c1ccccc1` [DAPT], for which the “IC50 (concentration that inhibits cell growth by 50%)” value in assay [2] is 150.29 ± 23.79 µg/mL (≈ 348 µM); with HuCCT-1 (CCA cell line), 88.98 µg/mL and 89.88 ± 36.11 µg/mL.

As for `C/C=C/C#CC#C/C=C/c1ccco1` [Atractylodin], the “mTOR protein expression, fold” value with mTOR came to 1.67 fold. Moreover, the entries for the “YAP gene expression, fold-change” value in the assay on YAP [1] (at high concentration (IC50)) and in the assay with YAP [1] (at low concentration (IC25)) were 2.219 fold and 0.086 fold, respectively. In addition, the “IC25 (concentration that inhibits cell growth by 25%)” value came to 10.08 ± 4.27 µg/mL (≈ 55.3 µM) in assay [2] and 13.44 ± 6.28 µg/mL (≈ 73.8 µM) in the assay on HuCCT-1 (CCA cell line). The “IC50 (concentration that inhibits cell growth by 50%)” value in assay [2] amounted to 24.47 ± 8.46 µg/mL (≈ 134 µM). Besides, in the assay on Notch1 receptor (at IC25 and IC50 concentrations (low and high)), the “Notch1 receptor gene expression, fold of control” value amounted to 0.042 fold. In addition, the “YAP protein expression, fold” value in the assay on YAP [3] is on record as 0.819 fold.

Regarding `Nc1ccn([C@@H]2O[C@H](CO)[C@@H](O)C2(F)F)c(=O)n1` [Gemcitabine], in [2], the “IC25 (concentration that inhibits cell growth by 25%)” value came to 3.40 ± 5.78 µg/mL (≈ 12.9 µM). In addition, in the assay on HuCCT-1 (CCA cell line), the “IC25 (concentration that inhibits cell growth by 25%)” value came out at 0.22 ± 0.35 µg/mL (≈ 0.836 µM), the “IC50 (concentration that inhibits cell growth by 50%)” value turned out to be 4.97 ± 5.09 µg/mL (≈ 18.9 µM) and the “Selectivity index (SI)” value is listed as 14.05. Further, in the assay with PI3K [4], the “PI3K protein expression, fold” value is recorded as 0.677 fold. Moreover, the “Notch1 receptor gene expression, fold of control” value in the assay with Notch1 receptor (at IC50) worked out at 0.318 fold. Also, the “JAG1 ligand gene expression, fold” value in the assay with JAG1 ligand [5] was found to be 1.344 fold. For the same compound, in the assay on JAG1 ligand [6], the “JAG1 ligand protein expression, fold” value is on record as 0.610 fold. The “PI3K gene expression, fold” value in the assay on PI3K [7] (at IC25) stood at 1.4 fold. Further, the “PI3K gene expression, fold” value in the assay with PI3K [7] (at IC50) is listed as 2.25 fold.

The values above are taken from paper PMC10162598 (Asian Pacific Journal of Cancer Prevention : APJCP, 2023).
